Measurements reported in ChEMBL document CHEMBL4145613, “Succinimide-Based Conjugates Improve IsoDGR Cyclopeptide Affinity to αvβ3 without Promoting Integrin Allosteric Activation” (J Med Chem, 2018).
Calls of active or inactive are those of the source. The rule behind the calls is not given here. Numbered stars: 1 amine (or outer) side, 2 acyl side, 3 side chain; on linkers, the order of the positions; unused ones are H or OH. Bridge positions count the residues as written; N and C are the ends. Square brackets hold non-standard residues; d marks the D form. Peptide text beside a SMILES is read from it. * marks the point of attachment. X2 = O=C(O)CN1CCN(CC(=O)O)CCN(CC(=O)NCCN2C(=O)CC(*)C2=O)CC1; X1 = NC(=O)[C@H]1CC[C@H](CN2C(=O)CC(*)C2=O)CC1; Succinimide(1-Et,3-yl) = CCN1C(=O)CC(*)C1=O; βAsp = O=C(O)[C@H](CC(=O)[*:2])N[*:1]

Assays:
Integrin alpha-V/beta-3 [1] = molecular target: T1, Integrin alpha-V/beta-3 (Homo sapiens, UniProt P05106+P06756); experiment: Allosteric activation of integrin alphaVbeta3 receptor in human MSR3 […] assessed as increase in anti-beta3 LIBS integrin antibody AP5 binding at 500 uM incubated for 90 mins by flow cytometry; format: cell-based; details: 1.5 h
Integrin alpha-V/beta-3 [2] = molecular target: T1, Integrin alpha-V/beta-3; experiment: Binding affinity to integrin alphaVbeta3 receptor in human MSR3 cell membranes assessed as change in STD spectra incubated for 2 hrs by NMR spectroscopy relative to untreated control
Method in brief: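 Saturation transfer difference NMR used ligand at 1 mM with native membranes prepared from MSR3 melanoma cells (75-125 x10^6 cells). These cells express high αvβ3, as checked by FACS. Ligand protons nearest the receptor were identified from transferred saturation.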

Integrin alpha-V/beta-3 [3] = molecular target: T1, Integrin alpha-V/beta-3; experiment: Binding affinity to human integrin alphaVbeta3 receptor using acetyl-CisoDGRCGVRSSSRTPSDKY-bio probe and streptavidin-peroxidase conjugate incubated for 3 hrs by competitive binding assay; format: protein-complex assay
Method in brief: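 Ki reported with its standard error from several independent experiments, each run in duplicate. Groups were compared by one-way ANOVA with Dunnett's post-test.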

Integrin alpha-V/beta-3 [4] = molecular target: T1, Integrin alpha-V/beta-3; experiment: Allosteric activation of integrin alphaVbeta3 receptor in human MSR3 […] assessed as increase in anti-beta3 LIBS integrin antibody AP5 binding at 5 uM incubated for 90 mins by flow cytometry; format: cell-based; details: 1.5 h
Integrin alpha-V/beta-3 [5] = molecular target: T1, Integrin alpha-V/beta-3; experiment: Binding affinity to integrin alphaVbeta3 receptor in human MSR3 cell membranes incubated for 2 hrs by Tr-NOESY NMR spectroscopy
Integrin alpha-V/beta-3 [6] = molecular target: T1, Integrin alpha-V/beta-3; experiment: Binding affinity to integrin alphaVbeta3 receptor in EDTA pre-treated human MSR3 cell membranes incubated for 2 hrs by NMR spectroscopy
Method in brief: (§1)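 Ligand (1 mM) NMR-observed with native membranes prepared from human melanoma MSR3 cells (75-125 x10^6 cells), whose high αvβ3 expression was confirmed by FACS. Line 1 used saturation transfer difference (STD) to map the ligand protons closest to the receptor. Line 2 used transferred NOE, comparing NOEs with and without membranes.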

Integrin alpha-V/beta-3 [7] = molecular target: T1, Integrin alpha-V/beta-3; experiment: Binding affinity to integrin alphaVbeta3 receptor in EDTA pre-treated human MSR3 cell membranes incubated for 2 hrs by Tr-NOESY NMR spectroscopy; method in brief: as §1
Integrin alpha-V/beta-3 [8] = molecular target: T1, Integrin alpha-V/beta-3; experiment: Allosteric activation of integrin alphaVbeta3 receptor in human MSR3 […] assessed as increase in monoclonal antibody LM609 binding at 500 uM incubated for 90 mins by flow cytometry; format: cell-based; details: 1.5 h

| Activity (Integrin alpha-V/beta-3 [1]) | Ki (Integrin alpha-V/beta-3 [3]) [nM] | SMILES | other results |
| --- | --- | --- | --- |
| Not Active |  | N=C(N)NCCC[C@@H]1NC(=O)CNC(=O)C[C@@H](C(=O)O)NC(=O)CNC(=O)[C@H](CS)NC(c2ccccc2)C(=O)NC1=O (stereo not given in full) |  |
| Not Active |  | N=C(N)NCCC[C@@H]1NC(=O)CNC(=O)C[C@@H](C(=O)O)NC(=O)[C@H](CS)NCC(=O)NC(=O)C(c2ccccc2)NC1=O (stereo not given in full) |  |
| Not Active | 26.5 | CCN1C(=O)CC(SC[C@@H]2NC(=O)CNC(=O)[C@H](CCCNC(=N)N)NC(=O)CNC(=O)C[C@@H](C(=O)O)NC(=O)CNC2=O)C1=O (stereo not given in full) (GRGC(Succinimide(1-Et,3-yl))GD-OH; lactam N-6) | Activity (Integrin alpha-V/beta-3 [2]): > 50%; Activity (Integrin alpha-V/beta-3 [4]): Not Active; Activity (Integrin alpha-V/beta-3 [5]): > 50% |
| Not Active | 21.6 | N=C(N)NCCC[C@@H]1NC(=O)CNC(=O)C[C@@H](C(=O)O)NC(=O)CNC(=O)[C@H](CSC2CC(=O)N(CCNC(=O)CN3CCN(CC(=O)O)CCN(CC(=O)O)CC3)C2=O)NC(=O)CNC1=O (stereo not given in full) (GRGC(X2)GD-OH; lactam N-6) | Activity (Integrin alpha-V/beta-3 [4]): Not Active |
| Not Active |  | N=C(N)NCCC[C@@H]1NC(=O)CNC(=O)C[C@@H](C(=O)O)NC(=O)[C@H](CS)NC(=O)CNC1=O (GRGCD-OH; lactam N-5) |  |
| Not Active |  | N=C(N)NCCC[C@@H]1NC(=O)CNC(=O)C[C@@H](C(=O)O)NC(=O)CNC(=O)[C@H](CS)NC(=O)CNC1=O (GRGCGD-OH; lactam N-6) | Activity (Integrin alpha-V/beta-3 [8]): Not Active |
| Not Active |  | N=C(N)NCCC[C@@H]1NC(=O)CNC(=O)C[C@@H](C(=O)O)NC(=O)[C@H](CS)NC(=O)CNC(=O)CNC1=O (GRGGCD-OH; lactam N-6) |  |
|  |  | N=C(N)NCCC[C@@H]1NC(=O)CNC(=O)[C@H](CC(=O)O)NC(=O)[C@@H](N)CSSC[C@@H](C(=O)O)NC1=O (H-CDGRC-OH; disulfide 1-5) | Activity (Integrin alpha-V/beta-3 [2]): inactive; Activity (Integrin alpha-V/beta-3 [5]): inactive |
| Not Active |  | N=C(N)NCCC[C@@H]1NC(=O)CNC(=O)C[C@@H](C(=O)O)NC(=O)[C@@H](N)CSSC[C@@H](C(=O)O)NC1=O (H-C[βAsp]GRC-OH; disulfide 1-5) |  |
|  | 6.3 | N=C(N)NCCC[C@@H]1NC(=O)[C@H](CS)NC(=O)[C@@H](Cc2ccccc2)NC(=O)[C@H](CC(=O)O)NC(=O)CNC1=O (cyclo(RGD[dF]C)) |  |

| SMILES | Activity (Integrin alpha-V/beta-3 [1]) | Ki (Integrin alpha-V/beta-3 [3]) [nM] | other results |
| --- | --- | --- | --- |
| N=C(N)NCCC[C@@H]1NC(=O)CNC(=O)C[C@@H](C(=O)O)NC(=O)CNC(=O)[C@H](CSC2CC(=O)N(C[C@H]3CC[C@H](C(N)=O)CC3)C2=O)NC(=O)CNC1=O (stereo not given in full) (GRGC(X1)GD-OH; lactam N-6) | Not Active | 19.9 | Activity (Integrin alpha-V/beta-3 [2]): > 50%; Activity (Integrin alpha-V/beta-3 [6]): inactive; Activity (Integrin alpha-V/beta-3 [4]): Not Active; Activity (Integrin alpha-V/beta-3 [5]): > 50%; Activity (Integrin alpha-V/beta-3 [7]): inactive |
